Assay results taken from article PMC7864382 (Clinical cancer research : an official journal of the …, 2020).
Several values for one entry are separate records, joined by “and”; a condition that tells them apart may be missing. Equal entries are not always repeated. Where two headings read alike, the source gives them in different places.

Key:
[1] = system: pS6RP, p4EBP1, survivin in MDA-MB-468 and HCC1937 cells; test: Immunoblotting of mTOR pathway effectors and survivin; format: cell-based, Human; conditions: immunoblot, 50 nmol/L at 24 hours, 100 nmol/L at 72 hours; for pS6RP (mTOR pathway effector) level: alisertib-sensitive and -resistant TNBC cell lines
Summary of the method: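 Cells were seeded in 6-well plates for 24 h, then exposed to test compounds at 50 nmol/L for 24 h or 100 nmol/L for 72 h, alone or combined. Cells were harvested with trypsin/EDTA and lysed. 50 µg protein was run on 4–12% Bis-Tris gels and transferred to nitrocellulose. Primary antibodies (S6RP, pS6RP, 4EBP1, p4EBP1, survivin, α-tubulin) were used at 1:1,000 overnight, with DyLight secondaries and infrared imaging.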

[2] = system: patients with ER+/HER2− metastatic breast cancer; conditions: cited from earlier work
CU_TNBC_007 PDX model = test: Tumor growth inhibition in TNBC PDX model CU_TNBC_007; format: in vivo, mouse; conditions: TAK-228 0.5 mg/kg daily, alisertib 30 mg/kg daily, vs vehicle
Summary of the method: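 PDX tumor sections were implanted subcutaneously via 12-gauge trocar into both flanks. At a mean of 150–300 mm³ mice were randomized to four arms: vehicle, 0.5 mg/kg daily, 30 mg/kg daily, or combination, all given by oral gavage. Calipers were read twice weekly and volume = length × width² × 0.52. TGI = [1 − (mean final treated volume / mean final vehicle volume)] × 100.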

TNBC patients = conditions: alisertib monotherapy, 14 TNBC patients, phase II trial; cited from earlier work
[3] = human; ref earlier clinical trials; cited from earlier work
CU_TNBC_004 PDX model [4] = test: SA-β-gal staining and H&E of PDX tumors; format: in vivo, mouse
Summary of the method: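 PDX tumors were grown subcutaneously in both flanks. At 150–300 mm³ mice were randomized to vehicle, 0.5 mg/kg daily, 30 mg/kg daily, or combination by oral gavage. Tumors were OCT-embedded, frozen in liquid nitrogen, and cryosectioned. Slides were fixed and stained for SA-β-gal activity at pH 6.0. Matched H&E slides were reviewed by a pathologist to confirm tumor cells. Images were taken at 40×.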

CU_TNBC_004 PDX model [5] = test: Tumor growth inhibition in TNBC PDX model CU_TNBC_004; format: in vivo, mouse; conditions: CU_TNBC_004 (alisertib-resistant); TAK-228 0.5 mg/kg daily, alisertib 30 mg/kg daily, p.o.; vs vehicle
Summary of the method: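 Tumor sections were implanted subcutaneously into both flanks by 12-gauge trocar. At an average of 150–300 mm³, mice were randomized to four arms: vehicle, 0.5 mg/kg daily, 30 mg/kg daily, or both combined, all by oral gavage. Caliper measurements and body weights were taken twice weekly; volume = length × width² × 0.52. TGI = [1 − (mean final treated volume/mean final vehicle volume)] × 100.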

[6] = system: patients with advanced solid tumors
CAL51 FUCCI cells = test: FUCCI cell-cycle analysis and relative growth; format: cell-based, Human; conditions: 100 nmol/L each, 0 to 96 hours
Summary of the method: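 CAL51 cells transduced with the FUCCI biosensor (G1 red, S/G2–M green) were plated and treated with each test compound at 100 nmol/L, alone or combined. Live-cell fluorescence microscopy in an environmentally controlled chamber ran from 0 to 96 h. Relative growth came from time-lapse image growth curves. Combination was compared with single agents at 72 and 96 h.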

[7] = Phase I trial pharmacokinetics in human plasma; format: in vivo
CU_TNBC_004 PDX model [8] = test: Immunofluorescence; format: in vivo, mouse; conditions: CU_TNBC_004 tumors
Summary of the method: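 PDX tumor pieces were implanted subcutaneously by trocar into both flanks. At 150–300 mm³ mice were randomized to vehicle, 0.5 mg/kg daily, 30 mg/kg daily, or combination, all by oral gavage. Frozen OCT tumor sections were fixed and blocked (1% BSA/PBS, 1 h, 37°C), then stained with BAX and DR5 primaries and Alexa Fluor 488/555 secondaries (1 h, 37°C). DAPI counterstain was followed by confocal imaging at 60×.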

[9] = single-agent alisertib, standard dosing schedule
[10] = human, plasma, oral, 1 mg, TAK-228 combo dose with alisertib, 1 mg cohort
[11] = human, plasma, oral, 1 mg, TAK-228 run-in dose (single agent), 1 mg cohort
[12] = human, plasma, oral, 3 mg, TAK-228 run-in dose (single agent), 3 mg cohort

## COc1cc(Nc2ncc3c(n2)-c2ccc(Cl)cc2C(c2c(F)cccc2OC)=NC3)ccc1C(=O)O [alisertib]
[1]
  survivin (antiapoptotic protein) level: increase
  pS6RP (mTOR pathway effector) level: increase
[2]; intermittent alisertib schedule in combination with fulvestrant
  grade ≥3 neutropenia or stomatitis: no grade ≥3 neutropenia or stomatitis
[2]; [9]
  grade 3 to 4 neutropenia: 57%
  grade 3 to 4 stomatitis: 15%
CU_TNBC_007 PDX model
  TGI: 51.74% and 51.7%
TNBC patients
  median progression-free survival: 1.5 months
[3]
  half-life: approximately 20 hours
CU_TNBC_004 PDX model [4]
  Senescent cells by SA-β-gal staining: scattered senescent cells
CU_TNBC_004 PDX model [5]
  TGI: 35.09% and 35.1%
[6]; b.i.d. days 1 to 7 of a 21-day cycle, oral
  MTD / RP2D of alisertib in combination with TAK-228: 30 mg
[6]; in vivo
  Most common toxicities attributed to the drug(s): neutropenia and fatigue
CAL51 FUCCI cells
  Cell-cycle status (FUCCI): continued progression through the cell cycle

## CC(C)n1nc(-c2ccc3oc(N)nc3c2)c2c(N)ncnc21 [TAK-228]
[1]
  p4EBP1 level: decrease
  survivin (antiapoptotic protein) level: decrease
  pS6RP (mTOR pathway effector) level: decrease
CU_TNBC_007 PDX model
  TGI: 30.73% and 30.7%
CU_TNBC_004 PDX model [4]
  Senescent cells by SA-β-gal staining: not observed
CU_TNBC_004 PDX model [5]
  TGI: 54.47% and 54.5%
[7]; TAK-228 combo dose with alisertib, 2 mg cohort
  half-life: 6.0 ± 2.1 h
[7]; [10]
  AUC: 47.4 ± 13.8 ng·h/mL
  Cmax: 8.6 ± 4.2 ng/mL
[7]; [11]
  AUC: 46.7 ± 13.1 ng·h/mL
  Cmax: 7.7 ± 2.6 ng/mL
[7]; human, plasma, oral, 2 mg, TAK-228 combo dose with alisertib, 2 mg cohort
  Cmax: 24.7 ± 13.6 ng/mL
[7]; human, plasma, oral, 2 mg, TAK-228 run-in dose (single agent), 2 mg cohort
  Cmax: 24.2 ± 8.8 ng/mL
[7]; [12]
  AUC: 154 ± 110 ng·h/mL
  Cmax: 25.7 ± 9.4 ng/mL
[7]; human, plasma, oral, 3 mg, Tmax, TAK-228 run-in dose (single agent), 3 mg cohort
  Tmax: 1.3 ± 1.1 h
[6]; 18 patients, combination treatment
  Patients with adverse effects at least possibly related to the drug: 72%
[6]; attribution to TAK-228 alone, alisertib alone or both drugs
  Most common toxicities attributed to the drug(s): Rash
[6]; combination treatment, all dose levels
  Dose reduction of the drug required: 3 patients
[6]; daily, continuous dosing, oral
  MTD / RP2D of TAK-228 in combination with alisertib: 2 mg
CU_TNBC_004 PDX model [8]
  cytoplasmic BAX: increase
CAL51 FUCCI cells
  Cell-cycle status (FUCCI): continued progression through the cell cycle
